Results reported in ChEMBL document CHEMBL4609986 (Bioorg Med Chem, 2020).

Legend:
[1] = target: Maternal embryonic leucine zipper kinase (Homo sapiens, UniProt Q14680); assay: Binding affinity to wild-type human full length MELK (M1 to V651 residues) expressed in bacterial expression system by Kinomescan method
HEK-293T = assay: (§1) Cytotoxicity against human HEK293T cells transfected with DYRK1A co-tranfected with Renilla plasmid, pGL3-NFAT and NFATc1 assessed as reduction in luciferase activity by measuring cell number; assay type: cell-based; conditions: hek-293t
In short: (§2)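 HEK293T cells transfected with PEI using DYRK1A, Renilla plasmid, IL-2-based pGL3-NFAT firefly reporter and NFATc1. Next day the same transfected population was split into 96-well plates; 6 h later cells were treated for 48 h (11-point dose curve, n = 4), then lysed. EC50 from firefly/Renilla ratio, 4-parameter agonist fit. CC50 from loss of constitutive Renilla signal, 4-parameter inhibitor fit.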

Homo sapiens = organism: Homo sapiens; assay: Selectivity index, ratio of CC50 for human HEK293T cells transfected with DYRK1A co-tranfected with Renilla plasmid, pGL3-NFAT and NFATc1 assessed as reduction in luciferase activity by measuring cell number to EC50 for human DYRK1A transfected in HEK293T cells co-transfected with Renilla plasmid, pGL3-NFAT and NFATc1 assessed as derepression of NFAT-dependent luciferase activity measured after 48 hrs by luciferase assay; assay type: cell-based; in short: as §2
[2] = Apparent permeability in human Caco2 cells measured after 2 hrs by LC-MS/MS analysis; assay type: ADME, cell-based, Caco-2; conditions: for Papp at 2 h: Caco-2
In short: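 Caco-2 monolayers grown on polycarbonate filter inserts (5 × 10⁵ cells/well seeded) and differentiated 21 ± 4 days. Transport run in HBSS with 25 mM HEPES, pH 7.4, 37 °C; compound added donor side. Receiver sampled over 2 h, donor at 0 and 2 h; LC-MS/MS with internal standard. Papp = (dC_rec/dt)/(A × C0,donor) × 10^6.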

[3] = Half life in human liver microsomes at 1 uM preincubated for 10 mins followed by NADPH addition and measured up to 40 mins by LC-MS/MS analysis; assay type: ADME, Microsome
In short: (§3)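 Human or mouse liver microsomes, each run separately, in 100 mM KxPO4 pH 7.4 with 10 mM MgCl2 and 1 μM test compound. Pre-incubated 10 min at 37 °C, then started with 1 mM NADPH. Quenched in acetonitrile stop solution at 0, 10, 20 and 40 min, centrifuged, diluted and analysed by LC-MS/MS.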

[4] = target: T1, Dual specificity tyrosine-phosphorylation-regulated kinase 1A (Homo sapiens, UniProt Q13627); assay: Binding affinity to wild-type human partial length DYRK1A (H129 to S509 residues) expressed in mammalian expression system by Kinomescan method
In short: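 Kd measured in a KdELECT binding assay using an 11-point, 3-fold dilution series with three DMSO control points.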

[5] = Selectivity index, ratio of CC50 for mouse R7T1 cells assessed as reduction in cell viability measured after 48 hrs by Hoechst 33342 staining based analysis to MEC for inhibition of DYRK1A in human pancreatic islets assessed as induction of pancreatic beta-cells replication measured after 48 hrs by Hoechst 33342 staining based analysis
[6] = Cytotoxicity against mouse R7T1 cells assessed as reduction in cell viability measured after 48 hrs by Hoechst 33342 staining based analysis
In short: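 Mouse R7T1 β-cells cultured in high-glucose DMEM with 10% FBS, doxycycline and pyruvate, plated at 25,000 cells/well. Treated in quadruplicate 6 h later (0.169–10,000 nM) for 48 h. Cells fixed in paraformaldehyde and stained with 4 μM Hoechst 33342; nuclei counted by high-content imaging.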

[7] = Half life in mouse liver microsomes at 1 uM preincubated for 10 mins followed by NADPH addition and measured up to 40 mins by LC-MS/MS analysis; assay type: ADME, Microsome; in short: as §3
[8] = target: T1, Dual specificity tyrosine-phosphorylation-regulated kinase 1A; assay: Inhibition of human DYRK1A transfected in HEK293T cells co-transfected with Renilla plasmid, pGL3-NFAT and NFATc1 assessed as derepression of NFAT-dependent luciferase activity measured after 48 hrs by luciferase assay; assay type: cell-based, HEK-293T; in short: as §2
[9] = target: T1, Dual specificity tyrosine-phosphorylation-regulated kinase 1A; assay: Inhibition of DYRK1A in human pancreatic islets assessed as induction of pancreatic beta-cells replication measured after 48 hrs by Hoechst 33342 staining based analysis
In short: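 Human islets (85-95% purity) rested 12 h in low-glucose DMEM with 10% FBS and 20 nM exendin-4. Dispersed to single cells and plated on 804G-conditioned-matrix 384-well plates for 48 h. Treated 48 h, then fixed with 4% PFA. Stained with anti-insulin, anti-Ki-67 and 4 μM Hoechst 33342; Ki67+Insulin+/Insulin+ scored by high-content imaging against per-plate cutoffs.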

[10] = as §1; assay type: cell-based, HEK-293T; in short: as §2
AURKB (Aurora kinase B) [11] = target: T2, AURKB (Aurora kinase B) (Homo sapiens, UniProt Q96GD4); assay: Inhibition of AURKB in human HEK293T cells assessed as reduction in cell viability at 40 nM measured after 48 hrs relative to control; assay type: cell-based, HEK-293T
T2 sequence (Q96GD4 whole entry): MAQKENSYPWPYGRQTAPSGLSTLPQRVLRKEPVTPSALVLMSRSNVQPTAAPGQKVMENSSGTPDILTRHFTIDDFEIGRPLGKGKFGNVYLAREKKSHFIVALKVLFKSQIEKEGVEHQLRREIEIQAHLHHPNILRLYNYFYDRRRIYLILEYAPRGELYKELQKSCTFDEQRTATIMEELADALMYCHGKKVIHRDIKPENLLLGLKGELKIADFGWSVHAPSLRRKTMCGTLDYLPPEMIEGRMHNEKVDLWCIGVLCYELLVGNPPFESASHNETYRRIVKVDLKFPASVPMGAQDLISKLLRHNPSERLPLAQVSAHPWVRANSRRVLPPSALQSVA
In short: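 Cells were exposed to the Aurora inhibitor at 40 nM, alone or combined with a second DYRK1A inhibitor at 30, 90 or 270 nM, for 48 h. They were then fixed, stained and counted. Cell number is given as a percentage of untreated wells, with n = 4-16 and error bars as standard deviation.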

[12] = target: Dual specificity mitogen-activated protein kinase kinase 2 (Homo sapiens) (UniProt P36507); assay: Inhibition of wild-type human full length MEK2 (M1 to V400 residues) expressed in mammalian expression system assessed as residual activity at 100 nM by Kinomescan method relative to control
Sequence of Dual specificity mitogen-activated protein kinase kinase 2 (Homo sapiens) (P36507 whole entry, the tested form may be a part): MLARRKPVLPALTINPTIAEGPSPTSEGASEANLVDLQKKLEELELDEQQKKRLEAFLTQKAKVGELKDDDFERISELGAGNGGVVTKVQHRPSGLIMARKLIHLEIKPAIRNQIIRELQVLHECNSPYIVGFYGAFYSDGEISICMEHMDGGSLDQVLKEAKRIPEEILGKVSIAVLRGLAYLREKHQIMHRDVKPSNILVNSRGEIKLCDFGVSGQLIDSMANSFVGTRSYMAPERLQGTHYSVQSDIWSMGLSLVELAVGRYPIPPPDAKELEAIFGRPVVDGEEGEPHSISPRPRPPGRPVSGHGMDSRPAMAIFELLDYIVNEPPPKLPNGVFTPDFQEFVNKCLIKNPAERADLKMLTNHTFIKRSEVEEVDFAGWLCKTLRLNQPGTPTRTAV
In short: (§4)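 Kinase panel of 468 kinases, scored as residual activity at 100 nM or 500 nM test compound.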

[13] = target: T3, Aurora kinase A (Homo sapiens) (UniProt O14965); assay: Inhibition of wild-type human partial length AURKA (E122 to K401 residues) expressed in mammalian expression system assessed as residual activity at 100 nM by Kinomescan method relative to control; in short: as §4
T3 sequence (whole entry): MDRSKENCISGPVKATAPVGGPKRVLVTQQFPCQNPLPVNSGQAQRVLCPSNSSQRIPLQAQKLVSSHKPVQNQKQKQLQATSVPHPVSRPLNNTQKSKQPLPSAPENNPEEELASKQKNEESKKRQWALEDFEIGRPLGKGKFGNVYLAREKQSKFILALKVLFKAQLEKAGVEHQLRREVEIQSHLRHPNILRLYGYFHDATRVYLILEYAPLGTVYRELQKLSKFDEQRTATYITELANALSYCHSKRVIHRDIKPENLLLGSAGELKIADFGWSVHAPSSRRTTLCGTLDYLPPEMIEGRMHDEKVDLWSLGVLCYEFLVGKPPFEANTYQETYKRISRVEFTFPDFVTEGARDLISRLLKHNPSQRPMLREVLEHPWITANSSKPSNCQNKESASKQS

[14] = target: Dual specificity mitogen-activated protein kinase kinase 1 (Homo sapiens) (UniProt Q02750); assay: Inhibition of wild-type human full length MEK1 (M1 to V393 residues) expressed in mammalian expression system assessed as residual activity at 100 nM by Kinomescan method relative to control; in short: as §4
Sequence of Dual specificity mitogen-activated protein kinase kinase 1 (Homo sapiens) (Q02750 whole entry, the tested form may be a part): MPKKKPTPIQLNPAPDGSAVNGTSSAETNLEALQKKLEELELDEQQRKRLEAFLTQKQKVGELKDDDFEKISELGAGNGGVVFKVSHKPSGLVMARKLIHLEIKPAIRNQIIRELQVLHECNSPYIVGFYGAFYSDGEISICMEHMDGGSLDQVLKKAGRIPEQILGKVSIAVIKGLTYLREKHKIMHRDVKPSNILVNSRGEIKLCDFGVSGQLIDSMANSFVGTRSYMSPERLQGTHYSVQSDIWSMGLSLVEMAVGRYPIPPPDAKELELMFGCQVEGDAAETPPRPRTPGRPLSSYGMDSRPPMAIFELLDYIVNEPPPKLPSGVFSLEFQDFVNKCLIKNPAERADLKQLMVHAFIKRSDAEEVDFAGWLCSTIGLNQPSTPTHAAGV

[15] = target: T4, Tyrosine-protein kinase ABL1 (Homo sapiens, UniProt P00519); assay: Inhibition of wild-type human non-phosphorylated ABL1 (S229 to K512 residues) expressed in mammalian expression system assessed as residual activity at 100 nM by Kinomescan method relative to control; in short: as §4
T4 sequence (P00519 whole entry, the tested form may be a part): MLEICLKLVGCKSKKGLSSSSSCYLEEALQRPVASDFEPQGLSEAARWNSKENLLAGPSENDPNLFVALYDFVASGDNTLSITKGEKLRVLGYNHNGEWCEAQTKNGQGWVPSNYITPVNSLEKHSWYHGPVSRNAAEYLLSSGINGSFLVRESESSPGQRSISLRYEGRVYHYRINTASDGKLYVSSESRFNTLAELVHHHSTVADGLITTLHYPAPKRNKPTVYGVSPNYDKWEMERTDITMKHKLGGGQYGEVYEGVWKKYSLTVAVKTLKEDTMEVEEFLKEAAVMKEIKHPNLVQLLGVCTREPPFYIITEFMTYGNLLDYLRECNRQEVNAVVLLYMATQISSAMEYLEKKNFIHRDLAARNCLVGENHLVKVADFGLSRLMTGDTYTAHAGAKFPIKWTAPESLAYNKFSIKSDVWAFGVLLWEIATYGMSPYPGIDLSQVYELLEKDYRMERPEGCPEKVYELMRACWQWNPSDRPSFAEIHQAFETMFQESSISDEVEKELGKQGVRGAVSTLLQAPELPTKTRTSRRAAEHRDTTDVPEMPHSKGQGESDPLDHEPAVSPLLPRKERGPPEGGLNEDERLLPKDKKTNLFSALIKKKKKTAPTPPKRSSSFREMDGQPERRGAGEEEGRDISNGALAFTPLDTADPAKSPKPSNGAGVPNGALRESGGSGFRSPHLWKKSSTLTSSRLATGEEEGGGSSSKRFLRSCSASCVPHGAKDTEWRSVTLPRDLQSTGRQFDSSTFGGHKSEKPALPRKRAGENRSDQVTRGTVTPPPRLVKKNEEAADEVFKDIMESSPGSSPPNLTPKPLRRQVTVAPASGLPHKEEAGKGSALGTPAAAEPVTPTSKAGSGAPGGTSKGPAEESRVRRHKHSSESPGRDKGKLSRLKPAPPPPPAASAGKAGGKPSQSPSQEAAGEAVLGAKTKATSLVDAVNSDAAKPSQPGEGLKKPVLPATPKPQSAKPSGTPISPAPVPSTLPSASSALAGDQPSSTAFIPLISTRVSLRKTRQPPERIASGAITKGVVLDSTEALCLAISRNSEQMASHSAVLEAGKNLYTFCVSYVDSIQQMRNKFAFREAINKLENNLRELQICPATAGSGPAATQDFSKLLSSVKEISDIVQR

[16] = target: T4, Tyrosine-protein kinase ABL1; assay: Inhibition of wild-type human phosphorylated ABL1 (S229 to K512 residues) expressed in mammalian expression system assessed as residual activity at 100 nM by Kinomescan method relative to control; in short: as §4
[17] = target: T1, Dual specificity tyrosine-phosphorylation-regulated kinase 1A; assay: Inhibition of wild-type human partial length DYRK1A (H129 to S509 residues) expressed in mammalian expression system assessed as residual activity at 100 nM by Kinomescan method relative to control; in short: as §4
Aurora kinase B [18] = target: T5, Aurora kinase B (Homo sapiens, UniProt Q96GD4); assay: Inhibition of wild-type human partial length AURKB (D25 to A303 residues) expressed in mammalian expression system assessed as residual activity at 100 nM by Kinomescan method relative to control; in short: as §4
T5 sequence (Q96GD4 whole entry, the tested form may be a part): as the sequence (Q96GD4 whole entry) above

AURKB (Aurora kinase B) [19] = target: T2, AURKB (Aurora kinase B); assay: Inhibition of AURKB in human HEK293T cells assessed as reduction in cell viability at 10 uM measured after 48 hrs relative to control; assay type: cell-based, HEK-293T
In short: (§5)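 HEK293T cells treated 48 h with the compound alone or combined with a second kinase inhibitor at the stated level, then fixed, stained and counted. Cell number expressed as a percentage of untreated wells; n = 4-16.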

AURKB (Aurora kinase B) [20] = target: T2, AURKB (Aurora kinase B); assay: Inhibition of AURKB in human HEK293T cells assessed as reduction in cell viability at 3 uM measured after 48 hrs relative to control; assay type: cell-based, HEK-293T; in short: as §5
Aurora kinase B [21] = target: T5, Aurora kinase B; assay: Inhibition of AURKB in human HEK293T cells assessed as reduction in cell viability at 10 uM measured after 48 hrs; assay type: cell-based; conditions: hek-293t; in short: as §5

Sequence of Maternal embryonic leucine zipper kinase (Q14680 whole entry, the tested form may be a part): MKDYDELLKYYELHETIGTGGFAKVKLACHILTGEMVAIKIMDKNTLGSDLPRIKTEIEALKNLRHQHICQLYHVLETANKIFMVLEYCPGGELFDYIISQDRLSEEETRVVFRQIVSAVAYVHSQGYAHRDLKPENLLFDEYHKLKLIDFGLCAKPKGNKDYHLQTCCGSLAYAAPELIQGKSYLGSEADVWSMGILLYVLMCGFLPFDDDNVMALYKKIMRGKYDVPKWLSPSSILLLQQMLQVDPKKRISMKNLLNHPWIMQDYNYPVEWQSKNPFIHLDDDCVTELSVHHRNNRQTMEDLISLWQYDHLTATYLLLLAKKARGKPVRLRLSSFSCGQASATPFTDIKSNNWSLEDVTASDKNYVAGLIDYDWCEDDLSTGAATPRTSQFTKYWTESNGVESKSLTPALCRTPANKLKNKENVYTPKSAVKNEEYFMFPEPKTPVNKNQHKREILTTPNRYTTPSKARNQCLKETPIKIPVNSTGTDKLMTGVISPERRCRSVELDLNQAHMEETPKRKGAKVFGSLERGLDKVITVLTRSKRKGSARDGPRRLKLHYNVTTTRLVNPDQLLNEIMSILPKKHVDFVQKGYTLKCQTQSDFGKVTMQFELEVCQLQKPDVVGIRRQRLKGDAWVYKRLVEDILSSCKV

| t1/2 [3] [h] | Kd [4] [nM] | t1/2 [7] [h] | EC50 [8] [nM] | MEC [9] [nM] | Structure (SMILES) | CC50 (HEK-293T) [nM] | Ratio CC50/EC50 (Homo sapiens) | Selectivity Index [5] | CC50 [6] [nM] | other results |
| --- | --- | --- | --- | --- | --- | --- | --- | --- | --- | --- |
| – | 0.12 | – | 5 | 5 | CC(=O)c1cnc2ccc(-c3cc(Cl)c(O)c(Cl)c3)nc2c1N[C@H]1CC[C@H](CN(C)C)CC1 | 64 | – | – | 20 | Activity [12]: 1.7%; Activity [13]: 6.6%; Activity [14]: 1.7%; Activity [15]: 0%; Activity [16]: 0%; Activity [17]: 0%; Activity (Aurora kinase B [18]): 0.65% |
| > 2.65 | – | 2.15 | 6 | 3.3 | CCOC(=O)c1cnc2ccc(-c3cc(Cl)c(O)c(Cl)c3)nc2c1NC1CCN(C)CC1 | 1020 | 170 | 117 | 387 | Papp at 2 h [2]: 46 nm/s |
| – | 0.16 | – | 7 | – | CCOC(=O)c1cnc2ccc(-c3cc(Cl)c(O)c(Cl)c3)nc2c1N[C@H]1CC[C@H](CN(C)C)CC1 | 186 | 26 | – | – | Kd [1]: 11 nM |
| – | 0.075 | – | 3 | – | CCCCNC(=O)c1cnc2ccc(-c3cc(Cl)c(O)c(Cl)c3)nc2c1N[C@H]1CC[C@H](CN(C)C)CC1 | 51 | 17 | – | – | Kd [1]: 12 nM |
| – | 0.22 | – | 8 | – | CCOC(=O)c1cnc2ccc(-c3cc(Cl)c(O)c(Cl)c3)nc2c1N[C@H]1CC[C@H](CN)CC1 | 165 | 20 | – | – | Kd [1]: 9 nM |
| 1.58 | – | > 2.65 | 56 | 63 | CCCCNC(=O)c1cnc2ccc(-c3cc(Cl)c(O)c(Cl)c3)nc2c1N[C@H]1CC[C@H](C(=O)N2CCOCC2)CC1 | – | 38 | 39 | 2440 | CC50 [10]: 2120 nM; Papp ([2]; caco-2, 2 h): 91 nm/s |

The next lines start with the molecule.

| Structure (SMILES) | t1/2 [3] [h] | Kd [4] [nM] | t1/2 [7] [h] | EC50 [8] [nM] | MEC [9] [nM] | CC50 (HEK-293T) [nM] | Ratio CC50/EC50 (Homo sapiens) | Selectivity Index [5] | CC50 [6] [nM] | other results |
| --- | --- | --- | --- | --- | --- | --- | --- | --- | --- | --- |
| CCOC(=O)c1cnc2ccc(-c3cc(Cl)c(O)c(Cl)c3)nc2c1N[C@H]1CC[C@H](C(=O)N(C)C)CC1 | > 2.65 | 0.6 | > 2.65 | 50 | 31 | 5900 | 119 | 91 | 2810 | Kd [1]: 13 nM; Papp at 2 h [2]: 1.2 nm/s |
| CCOC(=O)c1cnc2ccc(-c3cc(Cl)c(O)c(Cl)c3)nc2c1N[C@H]1CC[C@H](CC(N)=O)CC1 | 0.467 | – | > 2.65 | 43 | 63 | – | 44 | 22 | 1390 | CC50 [10]: 1890 nM; Papp at 2 h [2]: 0.1 nm/s |
| O=C(O)c1ccc(Nc2ncc3c(n2)-c2ccc(Cl)cc2C(c2c(F)cccc2F)=NC3)cc1 [MLN-8054] | – | – | – | – | – | – | – | – | – | inhibition at 48 h, 0.04 µM (AURKB (Aurora kinase B) [11]): 22% |
| CCOC(=O)c1cnc2ccc(-c3ccnc(N)c3)nc2c1N[C@H]1CC[C@H](CN2CCOCC2)CC1 | 0.617 | – | 0.25 | 37 | 3.3 | – | 79 | 259 | 856 | CC50 [10]: 2960 nM; Papp at 2 h [2]: 27 nm/s |
| O=C(NC[C@H](O)CO)c1ccncc1Nc1ccc(I)cc1F [PIMASERTIB] | – | – | – | – | – | – | – | – | – | inhibition at 48 h, 10 µM (AURKB (Aurora kinase B) [19]): 10% |
| O=C(O)[C@]1(Cc2cccc(Nc3nccs3)n2)CC[C@@H](Oc2cccc(Cl)c2F)CC1 [MK-5108] | – | – | – | – | – | – | – | – | – | inhibition at 48 h, 3 µM (AURKB (Aurora kinase B) [20]): 24% |
| Cn1c(=O)c(F)c(Nc2ccc(I)cc2F)c2c(=O)n(C[C@@H](O)CO)cnc21 [TAK-733] | – | – | – | – | – | – | – | – | – | inhibition (INH) (Aurora kinase B [21]): Not Active |
| CCN(CCO)CCCOc1ccc2c(Nc3cc(CC(=O)Nc4cccc(F)c4)[nH]n3)ncnc2c1 [DEFOSBARASERTIB] | – | – | – | – | – | – | – | – | – | inhibition at 48 h, 0.04 µM (AURKB (Aurora kinase B) [11]): 41% |
